Measured values gathered from unrelated publications.
Each line is one published result; the experiments were not run side by side.
PRSS1: Serine protease 1 (PRSS1, Homo sapiens, UniProt P07477)
PDPK1: 3-phosphoinositide-dependent protein kinase 1 (PDPK1, Homo sapiens, UniProt O15530)

SMILES | target | assay | setting | endpoint | value
O=C(O)C(F)(F)C(F)(F)C(F)(F)C(F)(F)C(F)(F)C(F)(F)C(F)(F)F | Aldo-keto reductase family 1 member C1 (AKR1C1, Homo sapiens, UniProt Q04828) | enzyme activity, inhibitor | – | IC50 | ≥ 50 µM
CC[C@H](C)[C@H](NC(=O)[C@H](CO)NC(=O)CNC(=O)[C@@H](NC(=O)[C@@H](NC(=O)[C@@H](NC(=O)CN)[C@@H](C)O)C(C)C)[C@@H](C)O)C(=O)N[C@@H](CC(C)C)C(=O)N[C@H](C(=O)N1CCC[C@H]1C(=O)N[C@H](C(=O)N[C@@H](CC(=O)O)C(=O)N[C@@H](Cc1ccc(O)cc1)C(=O)NCC(=O)N[C@H]1CSSC[C@@H](C(=O)N[C@@H](CO)C(=O)N[C@H](C(=O)N[C@@H](C)C(=O)N[C@@H](CCSC)C(=O)N[C@@H](Cc2ccc(O)cc2)C(=O)NCC(=O)NCC(=O)N[C@H](C(=O)N[C@H](C(=O)N[C@@H](CC(=O)O)C(=O)N2CCC[C@H]2C(=O)N[C@H](C(=O)N[C@@H](CCCNC(=N)N)C(=O)N[C@@H](Cc2ccccc2)C(=O)N2CCC[C@H]2C(=O)N[C@@H](CC(N)=O)C(=O)N[C@@H](C)C(=O)N[C@@H](Cc2c[nH]c3ccccc23)C(=O)N[C@@H](CCCNC(=N)N)C(=O)N[C@@H](CCC(=O)O)C(=O)N[C@@H](CC(C)C)C(=O)O)[C@@H](C)CC)[C@@H](C)CC)C(C)C)C(C)C)NC(=O)[C@H](CC(C)C)NC(=O)[C@H](Cc2ccccc2)NC(=O)[C@@H]2CCCN2C(=O)[C@H](CC(N)=O)NC(=O)[C@H](Cc2ccccc2)NC1=O)[C@@H](C)CC)[C@@H](C)O | Chymotrypsinogen A (Bos taurus, UniProt P00766) | enzyme activity, inhibitor, fluorescence | – | IC50 | > 100 µM
C=CCc1ccc(OC)cc1 | OR8H1 (Homo sapiens, UniProt Q8NGG4) | cAMP, agonist, luciferase | – | EC50 | > 600 µM
O=C(O)[C@H]1/C(=C/CO)O[C@@H]2CC(=O)N21 | Carbapenem-hydrolyzing beta-lactamase KPC (KPC-2, Klebsiella pneumoniae, UniProt Q9F663) | enzyme activity, inhibitor, absorbance | pH 7, with preincubation | IC50 | 249 µM
CCC(C(=O)Nc1cc(NC2CCNC2)ccc1C)n1cc(Br)cc2nc(SCc3ccc(F)cc3)nc1-2 (centres unmarked) | PRSS1 | enzyme activity, inhibitor | – | IC50 | > 100 µM
COC(=O)c1cc(N(C)C(=O)c2ccn3ncc(-c4ccc(C(=O)O)cc4)c3c2)ccc1Cl | PDPK1 | enzyme activity, inhibitor | – | IC50 | > 30 µM
CCC(C(=O)Nc1cc(NC2CCOCC2)ccc1C)n1cc(Br)cc2nc(SCc3ccc(F)cc3)nc1-2 (centres unmarked) | PRSS1 | enzyme activity, inhibitor | – | IC50 | > 100 µM
CNC(=O)c1ccc(-c2cnn3ccc(C(=O)N(C)c4ccc(Cl)c(C(=O)O)c4)cc23)cc1 | PDPK1 | enzyme activity, inhibitor | – | IC50 | > 30 µM
